{"data": "Measured values from different studies", "target": "Sodium-dependent serotonin transporter (SLC6A4, Homo sapiens, UniProt P31645)", "note": "pIC50, pKi: −log10 of the molar value."}
{"SMILES": "CCC(C)C(=O)[C@]12C(=O)[C@](CC=C(C)C)(C[C@H](CC=C(C)C)[C@@]1(C)CCC=C(C)C)C(=O)C(CC=C(C)C)=C2O (stereo partly shown)", "observed": "ligand displacement", "technique": "radioligand", "setting": "cell membranes", "quantity": "pKi", "result": 4.47}
{"SMILES": "CC(C)c1nc2cc(OCCCCN3CCN(c4cccc5c4OCCO5)CC3)ccc2s1", "observed": "ligand displacement", "technique": "radioligand", "quantity": "pKi", "result": 6.48}
{"SMILES": "CCn1c(-c2nc3cc(C(=O)N4CCC[C@@H](N)C4)cc(OC)c3n2C)cc2cccnc21", "observed": "transporter uptake", "quantity": "pIC50", "result": 4.40}
{"SMILES": "CNc1nc2cc(OCCCCN3CCC(c4cccc(Cl)c4Cl)CC3)ccc2s1", "observed": "ligand displacement", "technique": "radioligand", "quantity": "pKi", "result": 7.21}
{"SMILES": "CC(=O)N1C[C@H](CCN2CCC(c3c[nH]c4cc(Cl)ccc34)CC2)c2ccccc21", "observed": "ligand displacement", "technique": "radioligand", "setting": "cell membranes", "quantity": "pIC50", "result": 6.44}
{"SMILES": "CCn1c(-c2nc3ccc(C(=O)N4CCCC(N)C4)cc3n2C)cc2ccccc21 (stereo not shown)", "observed": "transporter uptake", "quantity": "pIC50", "result": 4.70}
{"SMILES": "CCCCN1CCC(COC(=O)c2ccc(N)c(OCF)c2)CC1", "observed": "cell-free assay", "technique": "radioligand", "quantity": "pKi", "result": "< 5.00"}
{"SMILES": "CCCOC(=O)[C@@]12C[C@@H]1[C@@H](n1cnc3c(NC)nc(C#Cc4ccc(Cl)s4)nc31)[C@H](O)[C@@H]2O", "observed": "ligand displacement", "technique": "radioligand", "setting": "cell membranes", "quantity": "pKi", "result": "< 5.00"}
{"SMILES": "Cc1ccc2cccc(N3CCN(CCCCOc4ccc5sc(C(C)C)nc5c4)CC3)c2n1", "observed": "ligand displacement", "technique": "radioligand", "quantity": "pKi", "result": 6.32}
{"SMILES": "CCN(CC)c1ccc(C2Nc3ccc(C(=O)c4ccccc4)cc3NC3=C2C(=O)CC(C)(C)C3)cc1 (stereo not shown)", "observed": "cell-free assay", "technique": "radioligand", "quantity": "pKi", "result": "< 5.00"}
